Reference: ChEMBL document CHEMBL1795276, “Synthesis and biological testing of novel pyridoisothiazolones as histone acetyltransferase inhibitors” (Bioorg Med Chem, 2011)
pIC50: −log10 of the molar value. Activity calls are given as the source filed them. The calls are words filed in the database; no cut-off is given here.

Legend:
SK-N-SH [1] = test: Growth inhibition of human SK-N-SH cells at 100 uM by CellTiter-96 Aqueous Non-radioactive cell proliferation assay; type: functional; conditions: read-out: GI
In short: (§1)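 SK-N-SH neuroblastoma cells were grown in low-glucose DMEM with 10% FBS, 2 mM L-glutamine and 1% penicillin-streptomycin, and seeded at 5000/well. Compound or DMSO vehicle was added after 24 h, in triplicate.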

[2] = target: T1, Histone acetyltransferase KAT2B (Homo sapiens, UniProt Q92831); test: Inhibition of histone acetylase activity of human recombinant PCAF expressed in Escherichia coli using biotinylated oligopeptide sequences from histone H3 (1-21) substrate by In-vitro time-resolved fluorescence immunosorbent acetyltransferase assay
In short: (§2)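 His-tagged human PCAF from E. coli (IPTG induction at 18 °C overnight), purified on Ni-NTA and stored at pH 6.0. Enzyme was preincubated with inhibitor in DMSO for 10 min at 30 °C in HAT buffer pH 7.5 (0.1% BSA, 0.8% Triton X-100, 100 mM HEPES). Reaction on 20 pmol/well biotinylated H3 1–21 bound to a streptavidin plate, with 100 µM acetyl-CoA final, 1 h at 30 °C. Detection with anti-acetylhistone H3 antibody, then Eu-labelled secondary antibody; time-resolved fluorescence at 340/615 nm. IC50 from RFU plotted against log concentration.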
Target sequence in this assay (Q92831 whole entry): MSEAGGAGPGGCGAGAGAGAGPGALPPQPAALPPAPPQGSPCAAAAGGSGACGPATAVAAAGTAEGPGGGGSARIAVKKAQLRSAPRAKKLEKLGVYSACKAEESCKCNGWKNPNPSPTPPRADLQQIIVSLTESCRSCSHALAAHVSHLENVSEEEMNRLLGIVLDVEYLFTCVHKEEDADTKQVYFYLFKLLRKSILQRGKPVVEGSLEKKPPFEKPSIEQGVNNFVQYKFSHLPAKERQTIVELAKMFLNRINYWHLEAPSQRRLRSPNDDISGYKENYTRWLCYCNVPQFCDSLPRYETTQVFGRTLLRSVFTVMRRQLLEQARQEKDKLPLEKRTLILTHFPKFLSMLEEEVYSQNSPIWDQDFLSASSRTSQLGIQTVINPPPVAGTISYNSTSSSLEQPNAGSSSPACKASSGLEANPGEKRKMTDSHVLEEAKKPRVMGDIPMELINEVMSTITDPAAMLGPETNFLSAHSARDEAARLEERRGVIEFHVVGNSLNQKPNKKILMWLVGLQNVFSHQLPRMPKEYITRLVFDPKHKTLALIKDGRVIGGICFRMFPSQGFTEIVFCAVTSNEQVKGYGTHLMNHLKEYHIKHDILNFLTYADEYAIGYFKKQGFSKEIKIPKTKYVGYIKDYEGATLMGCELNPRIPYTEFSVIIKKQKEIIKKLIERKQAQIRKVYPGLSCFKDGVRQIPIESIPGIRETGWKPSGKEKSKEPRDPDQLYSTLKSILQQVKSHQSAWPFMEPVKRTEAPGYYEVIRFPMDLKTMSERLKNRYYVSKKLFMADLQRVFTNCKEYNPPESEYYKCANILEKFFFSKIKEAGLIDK

HCT-116 [3] = test: Growth inhibition of human HCT116 cells at 100 uM by CellTiter-96 Aqueous Non-radioactive cell proliferation assay; type: functional; conditions: read-out: GI
In short: (§3)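 HCT116 cells were grown in high-glucose DMEM with 10% FBS, 2 mM L-glutamine, 1% non-essential amino acids and penicillin-streptomycin, and seeded at 4000/well. After 24 h, compound or DMSO vehicle was added; triplicates per concentration.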

[4] = target: T1, Histone acetyltransferase KAT2B; test: Inhibition of histone acetylase activity of human recombinant PCAF expressed in Escherichia coli at 50 uM using biotinylated oligopeptide sequences from histone H3 (1-21) substrate by In-vitro time-resolved fluorescence immunosorbent acetyltransferase assay; in short: as §2
Target sequence in this assay (Q92831 whole entry, looked up): as the sequence (Q92831 whole entry) above

HCT-116 [5] = test: Growth inhibition of human HCT116 cells at 25 uM by CellTiter-96 Aqueous Non-radioactive cell proliferation assay; type: functional; conditions: read-out: GI; in short: as §3
SK-N-SH [6] = test: Growth inhibition of human SK-N-SH cells by CellTiter-96 Aqueous Non-radioactive cell proliferation assay; type: functional; in short: as §1
HCT-116 [7] = test: Growth inhibition of human HCT116 cells by CellTiter-96 Aqueous Non-radioactive cell proliferation assay; type: functional; in short: as §3
SK-N-SH [8] = test: Growth inhibition of human SK-N-SH cells at 25 uM by CellTiter-96 Aqueous Non-radioactive cell proliferation assay; type: functional; conditions: read-out: GI; in short: as §1
[9] = target: T1, Histone acetyltransferase KAT2B; test: Inhibition of histone acetylase activity of human recombinant PCAF expressed in Escherichia coli at 25 uM using biotinylated oligopeptide sequences from histone H3 (1-21) substrate by In-vitro time-resolved fluorescence immunosorbent acetyltransferase assay; in short: as §2
Target sequence in this assay (Q92831 whole entry, looked up): as the sequence (Q92831 whole entry) above

[10] = target: T1, Histone acetyltransferase KAT2B; test: Inhibition of histone acetylase activity of human recombinant PCAF expressed in Escherichia coli at 300 uM using biotinylated oligopeptide sequences from histone H3 (1-21) substrate by In-vitro time-resolved fluorescence immunosorbent acetyltransferase assay; in short: as §2
Target sequence in this assay (Q92831 whole entry, looked up): as the sequence (Q92831 whole entry) above

[11] = target: T1, Histone acetyltransferase KAT2B; test: Inhibition of histone acetylase activity of human recombinant PCAF expressed in Escherichia coli at 200 uM using biotinylated oligopeptide sequences from histone H4 (2-24) substrate by In-vitro time-resolved fluorescence immunosorbent acetyltransferase assay
In short: (§4)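 E. coli-expressed His-tagged human PCAF, Ni-NTA purified. Preincubated 10 min at 30 °C with inhibitor (DMSO solution) in HEPES 100 mM pH 7.5 with 0.1% BSA and 0.8% Triton X-100. Substrate was 20 pmol/well biotinylated H4 2–24 on streptavidin wells; 100 µM acetyl-CoA final; incubation steps 1 h at 30 °C. Acetylation read with anti-acetyl-lysine primary antibody and Eu-labelled anti-rabbit secondary, by time-resolved fluorescence at 340/615 nm; IC50 from RFU versus log concentration.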
Target sequence in this assay (Q92831 whole entry, looked up): as the sequence (Q92831 whole entry) above

[12] = target: T1, Histone acetyltransferase KAT2B; test: Inhibition of histone acetylase activity of human recombinant PCAF expressed in Escherichia coli using biotinylated oligopeptide sequences from histone H4 (2-24) substrate by In-vitro time-resolved fluorescence immunosorbent acetyltransferase assay; in short: as §4
Target sequence in this assay (Q92831 whole entry): as above

MCF7 = test: Growth inhibition of human MCF7 cells by CellTiter-96 Aqueous Non-radioactive cell proliferation assay; type: functional
In short: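 MCF-7 cells were grown in RPMI-1640 with 10% FBS, 2 mM L-glutamine and penicillin-streptomycin, and seeded at 5000/well. Compounds or DMSO were added after 24 h; three replicates per concentration.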

[13] = target: T1, Histone acetyltransferase KAT2B; test: Inhibition of histone acetylase activity of human recombinant PCAF expressed in Escherichia coli at 50 uM using biotinylated oligopeptide sequences from histone H4 (2-24) substrate by In-vitro time-resolved fluorescence immunosorbent acetyltransferase assay; in short: as §4
Target sequence in this assay (Q92831 whole entry, looked up): as the sequence (Q92831 whole entry) above

[14] = target: T1, Histone acetyltransferase KAT2B; test: Inhibition of histone acetylase activity of human recombinant PCAF expressed in Escherichia coli at 10 uM using biotinylated oligopeptide sequences from histone H3 (1-21) substrate by In-vitro time-resolved fluorescence immunosorbent acetyltransferase assay; in short: as §2
Target sequence in this assay (Q92831 whole entry, looked up): as the sequence (Q92831 whole entry) above

[15] = target: T1, Histone acetyltransferase KAT2B; test: Inhibition of histone acetylase activity of human recombinant PCAF expressed in Escherichia coli using biotinylated oligopeptide sequences from histone H3 (1-21) substrate in presence of 1 mmol/L DTT by In-vitro time-resolved fluorescence immunosorbent acetyltransferase assay
SK-N-SH [16] = test: Growth inhibition of human SK-N-SH cells at 10 uM by CellTiter-96 Aqueous Non-radioactive cell proliferation assay; type: functional; conditions: read-out: GI; in short: as §1
SK-N-SH [17] = test: Growth inhibition of human SK-N-SH cells at 5 to 25 uM incubated for 6 to 72 hrs by CellTiter-96 Aqueous Non-radioactive cell proliferation assay; type: functional, cell-based
In short: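 Time course in SK-N-SH cells (5000/well, low-glucose DMEM with 10% FBS). Compound at 5, 10 or 25 µM was added 24 h after seeding, and growth was followed up to 72 h of incubation by CellTiter 96 AQueous absorbance, relative to DMSO control.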

SK-N-SH [18] = test: Growth inhibition of human SK-N-SH cells at 40 uM by CellTiter-96 Aqueous Non-radioactive cell proliferation assay; type: functional; conditions: read-out: GI; in short: as §1
HCT-116 [19] = test: Growth inhibition of human HCT116 cells at 40 uM by CellTiter-96 Aqueous Non-radioactive cell proliferation assay; type: functional; conditions: read-out: GI; in short: as §3
HCT-116 [20] = test: Growth inhibition of human HCT116 cells at 20 uM by CellTiter-96 Aqueous Non-radioactive cell proliferation assay; type: functional; conditions: read-out: GI; in short: as §3
SK-N-SH [21] = test: Growth inhibition of human SK-N-SH cells at 20 uM by CellTiter-96 Aqueous Non-radioactive cell proliferation assay; type: functional; conditions: read-out: GI; in short: as §1

SMILES | pIC50 [2] | inhibition of growth at 25 µM (HCT-116 [5]) | GI50 (SK-N-SH [6]) | further results
Cc1ccc(-n2sc3cc(F)ccc3c2=O)cc1 | 5.43 |  |  | inhibition of growth at 100 µM (SK-N-SH [1]): 35%; inhibition of growth at 100 µM (HCT-116 [3]): 49%
COc1cccc(-n2sc3ncccc3c2=O)c1 | 5.30 |  |  | 
O=c1c2cccnc2[s+]([O-])n1Cc1ccc(Cl)c(Cl)c1 (stereo not given) |  |  |  | inhibition [4]: 11%
O=c1c2cccnc2sn1-c1ccc(F)c(F)c1 | 5.23 |  |  | 
COc1ccc(-n2sc3ncccc3c2=O)cc1 | 5.24 | 29% | 19.2 µM | 
O=c1c2ccccc2sn1-c1nc2ccccc2s1 |  |  |  | inhibition [4]: 46%
Cc1cc(C)c2c(=O)n(CC(=O)Nc3ccc(Cl)cc3)sc2n1 |  |  | 22.1 µM | GI50 (HCT-116 [7]): 35.8 µM; inhibition [4]: 38%
CCCCc1ccc(-n2sc3ncc(-c4ccccc4)cc3c2=O)cc1 |  | 33% |  | inhibition of growth at 25 µM (SK-N-SH [8]): 55%; inhibition [9]: 49%
O=c1ccsn1-c1ccc(Cl)c([N+](=O)[O-])c1 | 5.32 |  | 23.2 µM | 
COc1ccc(-n2sc3ncc(C)cc3c2=O)cc1 | 5.19 | 40% | 12.2 µM | 
CCCCc1ccc(-n2sc3ncccc3c2=O)cc1 | 4.80 | 21% | 8.93 µM | 
O=C1/C(=C/c2ccc3c(c2)OCO3)C(=S)SN1Cc1ccco1 |  |  |  | inhibition [9]: < 5%
O=c1c2cccnc2sn1Cc1ccc(Cl)c(Cl)c1 | 5.16 |  | 9.53 µM | GI50 (HCT-116 [7]): 15.8 µM
C=C(C)C(C(=O)OC)n1scc(NCc2ccccc2)c1=O (stereo not given) |  |  |  | inhibition [10]: 48%; inhibition [11]: 20%
Oc1nsc2ncccc12 |  |  |  | inhibition [4]: 17%
O=c1c2cccnc2sn1Cc1ccc(C(F)(F)F)cc1 | 3.89 | 38% | 0.48 µM | pIC50 [12]: 4.59; GI50 (MCF7): 30.2 µM
O=c1c2cccnc2sn1-c1ccccc1 | 5.11 |  |  | inhibition [13]: 88%
O=c1c2cc([N+](=O)[O-])cnc2sn1-c1ccc(Oc2ccccc2)cc1 |  | < 10% |  | inhibition of growth at 25 µM (SK-N-SH [8]): < 5%; inhibition [14]: 48%
O=c1c2cc([N+](=O)[O-])cnc2sn1-c1ccc([N+](=O)[O-])cc1 | 4.93 |  |  | pIC50 [12]: 4.80
O=c1c2cccnc2sn1Cc1ccccc1 | 4.64 |  |  | 

SMILES | pIC50 [2] | inhibition of growth at 25 µM (HCT-116 [5]) | GI50 (SK-N-SH [6]) | further results
O=c1c2cccnc2sn1-c1ccc(Br)cc1 | 5.35 |  |  | 
O=c1c2cccnc2sn1Cc1ccc(F)cc1 | 4.06 |  |  | 
O=c1c2cc([N+](=O)[O-])cnc2sn1-c1ccc(Br)cc1 | 5.31 |  | 53.5 µM | pIC50 [12]: 6.07; GI50 (MCF7): 44.2 µM
Cc1cnc2sn(-c3ccc(Oc4ccccc4)cc3)c(=O)c2c1 | 4.89 | 29% |  | inhibition of growth at 25 µM (SK-N-SH [8]): 32%
COc1ccc(-n2sc3ncc([N+](=O)[O-])cc3c2=O)cc1 | 5.47 |  |  | pIC50 [12]: 5.74; inhibition [15]: inactive
Cc1cnc2sn(-c3ccc([N+](=O)[O-])cc3)c(=O)c2c1 | 4.82 |  |  | pIC50 [12]: 5.57
Cc1cnc2sn(-c3ccc(Br)cc3)c(=O)c2c1 | 5.52 | < 5% | 21.3 µM | 
COc1cccc(Cn2sc3ncccc3c2=O)c1 | 4.65 | 42% |  | inhibition of growth at 10 µM (SK-N-SH [16]): 26%
O=c1c2cccnc2sn1-c1ccc(Cl)cc1 | 5.45 | 23% | 16.1 µM | inhibition [13]: 87%
O=c1c2ccc([N+](=O)[O-])cc2sn1Cc1ccccc1 | 5.12 |  |  | pIC50 [12]: 4.29
Cc1ccc(Cn2sc3ncccc3c2=O)cc1 | 4.55 | 79% |  | inhibition of growth at 10 µM (SK-N-SH [16]): 31%
O=c1c2cccnc2sn1Cc1ccc(Cl)cc1 | 4.76 | 97% |  | inhibition of growth at 10 µM (SK-N-SH [16]): 20%
O=C1c2cccnc2S(=O)(=O)N1Cc1ccc(Cl)c(Cl)c1 |  |  |  | inhibition [4]: 6%
O=c1c2cccnc2sn1-c1ccc([N+](=O)[O-])cc1 | 5.39 |  |  | pIC50 [12]: 5.52
Cc1cc(C)c2c(=O)n(CC(=O)Nc3ccc(F)cc3C)sc2n1 |  |  | 25.7 µM | GI50 (HCT-116 [7]): 22.6 µM; inhibition [4]: 48%
O=c1c2cccnc2sn1Cc1ccc(F)c(F)c1 | 4.00 |  |  | 
O=c1c2cccnc2sn1-c1ccc(F)cc1 | 5.79 | 28% | 10.3 µM | pIC50 [12]: 6.14; GI50 (MCF7): 37.2 µM; growth inhibition (GI) (SK-N-SH [17]): Dose-dependent effect
Cc1ccc(-n2sc3ncccc3c2=O)cc1 | 5.33 | 20% | 6.2 µM | inhibition [13]: 75%
O=C(Cn1sc2cc(F)ccc2c1=O)Nc1nc(-c2ccccc2)cs1 |  |  |  | inhibition of growth at 40 µM (SK-N-SH [18]): < 5%; inhibition of growth at 40 µM (HCT-116 [19]): < 5%; inhibition [4]: 21%
O=c1c2cccnc2sn1-c1ccc(Cl)c(Cl)c1 | 5.34 |  |  | inhibition of growth at 20 µM (HCT-116 [20]): 56%; inhibition [13]: 91%; inhibition of growth at 20 µM (SK-N-SH [21]): 37%
